# High-throughput results: PubChem, Broad Institute
# DENV2 CPE rescue: inhibitors of DENV2 cytopathic effect. DENV2-infected cells, cytopathic effect rescue, plate reader. CPE inhibition, % at 9.99 µM. 350,000 tested, 1.7% active. AID 651640; in the data active means CPE inhibition above about 20%, passing the limit was not always enough; tested in BHK-21 cells;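 further: 0% = median of neutral control wells and 100% = median of positive control wells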
# miR-122 sensor: inhibitors of miR-122 in Huh7 cells; Huh7 miR-122 Renilla luciferase sensor, 48 h; neutral wells = 0, positive control = 100; activation (reporter increase), % at 12.5 µM; 340,000 tested, 0.3% active; AID 602342;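 active means mean replicate activation score at least 90 and every replicate individually at or above 90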;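 further: higher luciferase means less miR-122 activity so hits act as miR-122 inhibitors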
# CFTR F508del cor: CFTR F508del correction in bronchial cells; CFBE cells, YFP halide quenching; stimulated with forskolin plus potentiator P3; % fluorescence drop versus neutral controls; activity (quench increase), % at 7.58 µM; 350,000 tested, 0.36% active; AID 720511;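 active means mean added fluorescence quench of at least 8% versus neutral control, with both replicates also reaching 8%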;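 further: cells transiently co-express mutant CFTR-F508del with the halide-sensitive YFP; corrector assay measuring rescue of mutant channel to the surface after 24 h compound exposure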
# E-selectin induc: E-selectin induction on HUVECs; activation, % at 7.58 µM; P16581; HUVEC E-selectin immunofluorescence imaging; normalized: neutral wells 0, TNF-alpha wells 100; 260,000 tested, 0.37% active; AID 686992;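 active means mean E-selectin-positive cell signal at least 10% of the positive control, reached in at least 60% of replicates, without over 20% cell loss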
# Target sequence (P16581 whole entry, looked up): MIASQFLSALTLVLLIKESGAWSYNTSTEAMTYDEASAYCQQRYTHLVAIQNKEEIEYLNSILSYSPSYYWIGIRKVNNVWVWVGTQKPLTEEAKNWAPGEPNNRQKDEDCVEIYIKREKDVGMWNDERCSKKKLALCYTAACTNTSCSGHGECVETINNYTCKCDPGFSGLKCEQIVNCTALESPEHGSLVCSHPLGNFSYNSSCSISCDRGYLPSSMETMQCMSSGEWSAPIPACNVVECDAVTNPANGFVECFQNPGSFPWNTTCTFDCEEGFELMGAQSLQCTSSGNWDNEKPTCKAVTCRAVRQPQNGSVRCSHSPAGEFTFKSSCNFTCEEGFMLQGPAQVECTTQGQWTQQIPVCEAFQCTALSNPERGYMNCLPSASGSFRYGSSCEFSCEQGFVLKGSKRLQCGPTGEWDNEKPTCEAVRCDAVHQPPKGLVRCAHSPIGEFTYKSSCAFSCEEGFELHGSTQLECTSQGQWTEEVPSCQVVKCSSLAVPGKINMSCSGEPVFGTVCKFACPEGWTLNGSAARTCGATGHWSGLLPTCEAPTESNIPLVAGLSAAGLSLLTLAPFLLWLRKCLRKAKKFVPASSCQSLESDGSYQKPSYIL
#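 Material: HUVEC primary endothelial cells; Amount: 3,000 cells per well; Dosing: single concentration; Medium: EGM-2 growth medium on 0.1% gelatin-coated wells; Read-out basis: percent E-selectin-positive cells; Signal: immunofluorescence imaging; Control set: TNF-alpha, DMSO.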
# ERAP1 inh: inhibitors of human ERAP1 aminopeptidase. recombinant ERAP1, Leu-AMC fluorescence, 60 min. Q9NZ08. inhibition, % at 10.7 µM. 340,000 tested, 0.15% active. AID 652197;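 active means mean replicate inhibition of at least 30%, or all replicates individually reaching that 30% level; inactive means mean below 30% and not every replicate reaching it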;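 further: 0% = neutral control wells and 100% = L-leucinethiol positive control wells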
# GSIS activator: primary screen for activators of insulin secretion dependent on glucose, INS-1E cells, GLuc reporter luminescence. 370,000 tested, 0.61% active. INS-1E GLuc reporter insulin secretion, 2-3 h. activation, % at 16.6 µM. AID 743287;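 active means lowest replicate activation of at least 40%, so every replicate reaches that level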;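 further: 0% = median of neutral control wells and 100% = median of IBMX positive control wells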
# The depositor's hits bear a star; ? = inconclusive; . = no result shown; ! = a repeat was not active; [ ] = remark or other dose. An excerpt weighted towards active compounds, which were near 2.6% of everything screened.
SMILES,DENV2 CPE rescue,miR-122 sensor,CFTR F508del cor,E-selectin induc,ERAP1 inh,GSIS activator
C[C@H](CO)N1C[C@H](C)[C@H](CN(C)Cc2ccc(Oc3ccccc3)cc2)Oc2ccc(NC(=O)CCCN(C)C)cc2C1=O,?,-11[16.7 µM],0,4,5,-10
C[C@H](CO)N1C[C@H](C)[C@@H](CN(C)CC2CC2)Oc2c(NC(=O)CCCCCC(=O)Nc3ccccc3N)cccc2C1=O,.,.,.,0,.,1
C[C@@H]1CCCCO[C@H](CN(C)S(=O)(=O)c2ccc(Cl)cc2)[C@@H](C)CN([C@@H](C)CO)C(=O)c2cc(NC(=O)Nc3ccc(C(F)(F)F)cc3)ccc2O1,32*,3[16.7 µM],2,1,.,6
C[C@H](CO)N1C[C@H](C)[C@@H](CN(C)Cc2cncnc2)Oc2ncc(-c3cccc(C#N)c3)cc2C1=O,-6,-6[16.7 µM],1,0,-1,25
C[C@@H](CO)NC(=O)c1ccc2c3n(nc2c1)-c1ccccc1CO3,40*,-6,2,2,.,7
CO[C@@H]1CN(C)C(=O)c2ccc(NC(=O)c3cccc(F)c3)cc2OC[C@H](C)NC[C@@H]1C,24*,-2[16.7 µM],1,1,-4,7
COc1ccc(S(=O)(=O)Nc2cccc3c2O[C@H](CN(C)S(C)(=O)=O)[C@H](C)CN([C@H](C)CO)C3=O)cc1,2,0[16.7 µM],-1,-3,0,-13
C[C@@H]1CN([C@H](C)CO)C(=O)c2cccc(NC(=O)NC3CCCCC3)c2O[C@@H]1CN(C)Cc1ccc2c(c1)OCO2,6,-3[16.7 µM],-1,0,9,-11
CC1=CC(=O)C=C(C)C1=NOS(=O)(=O)c1ccccc1,.,-9,.,.,.,186*
CCC(=O)N1CC(=O)N2[C@H](CO)[C@H](c3ccc(C#Cc4cccc(F)c4)cc3)[C@H]2C1,3,.,2,0,2,-8
COc1ccccc1-c1cn(CC[C@@H]2CC[C@H](NC(=O)Cc3ccccn3)[C@H](CO)O2)nn1,40*,.,0,0,3,3
CN1C(=O)c2cc(NC(=O)c3cccs3)ccc2OC[C@H]2O[C@H](CC(=O)NCC(F)(F)F)CC[C@H]21,0,-50[16.7 µM],-1,0,2,-8
Cc1noc(C)c1NC(=O)N(C)C[C@@H]1Oc2cc(C#CCC3CCCC3)ccc2S(=O)(=O)N([C@H](C)CO)C[C@@H]1C,2,-14[16.7 µM],1,0,1,-13
C[C@@H]1CN([C@H](C)CO)C(=O)Cc2cc(NC(=O)c3ccncc3)ccc2O[C@H]1CN(C)C(=O)Nc1cccc2ccccc12,18,4[16.7 µM],0,0,-1,13
C[C@H]1CN([C@@H](C)CO)C(=O)CCCn2nncc2CO[C@@H]1CN(C)S(=O)(=O)c1ccc(F)cc1,-3,2[16.7 µM],1,0,-1,-9
COc1cc(OC)cc(C(=O)NNC(=O)CCCOc2ccccc2)c1,3,-4,5,.,5,-5
CCCNC(=O)N1CCC2(CC1)CN(Cc1ccccn1)[C@@H](CO)c1c2c2ccc(OC)cc2n1C,71*,.,0,0,-2,-10
O=C(Cc1csc(NC(=O)c2ccccc2)n1)NO,2,-3,2,.,2,57*
O[C@H]1CN(CC2CCCCC2)[C@@H](c2ccc(Cl)cc2)C[C@@H]1n1cc(C2CC2)nn1,45*,1,2,-3,28,-33
CCOc1ccc(OCCC(=O)N(CC)CC(=O)NCc2cccs2)cc1,10,-3,2,.,0,41*
C[C@H]1CN([C@@H](C)CO)C(=O)c2cc(NS(=O)(=O)c3cccs3)ccc2O[C@H]1CN(C)S(C)(=O)=O,?,-9[16.7 µM],-2,449*,-3,1
COC(=O)C[C@@H]1CC[C@H]2[C@@H](COC[C@@H](O)CN2C(=O)Nc2ccccc2OC)O1,1,3[16.7 µM],-3,0,2,11
O=S(Cc1ccccc1)CC(O)(c1ccc(Cl)cc1)c1ccc(Cl)cc1 (stereo unspecified),.,139*,.,0,.,.
O=C(CSC1=NCCN1)Nc1cccc([N+](=O)[O-])c1,5,-1,10*,0,-1,9
C[C@H]1CN([C@@H](C)CO)C(=O)c2cccc(NC(=O)Nc3ccc(F)cc3)c2O[C@H]1CN(C)C(=O)Nc1ccc(C(F)(F)F)cc1,3,-23[16.7 µM],3,-9,6,-36
SMILES,DENV2 CPE rescue,miR-122 sensor,CFTR F508del cor,E-selectin induc,ERAP1 inh,GSIS activator
CCC(C)Nc1nc2c(c(=O)[nH]c(=O)n2C)n1CCOc1ccccc1 (stereo unspecified),6,-4,1,0,2,20
O=C(NCC1CC1)[C@@H]1[C@@H](CO)[C@@H]2Cn3c(ccc(-c4cccnc4)c3=O)[C@H]1N2C(=O)C1CCCCC1,-5,2[16.7 µM],1,0,2,0
O=C([C@H]1N[C@H]2c3ccc(/C=C/c4ccccc4)c(=O)n3C[C@H]2[C@@H]1CO)N1CCCCC1,-3,.,.,0,0,-6
C[C@@H]1CN([C@H](C)CO)C(=O)Cc2cc(N(C)C)ccc2O[C@@H]1CN(C)C(=O)Nc1ccc2c(c1)OCO2,12,5[16.7 µM],1,.,.,16
C=C1C(=O)[C@]23C[C@H]1CC[C@H]2[C@]1(C)[C@@H](O)CC[C@@](C)(C(=O)O)[C@H]1C[C@@H]3O,-19,-4,0,0,.,92
COc1ccc(NC(=O)Nc2ccc3c(c2)CC(=O)N([C@@H](C)CO)C[C@@H](C)[C@@H](CN(C)C(=O)NC2CCCCC2)O3)cc1,4,8[16.7 µM],0,0,3,0
CN(C)CC(=O)N[C@H]1CC[C@H](CCNC(=O)C2CCC2)O[C@H]1CO,-11,.,-1,0,3,0
CC(C)(C)S(=O)(=O)c1cnc(-c2cnccn2)nc1N,4,4,?,46*,.,-6
O=c1[nH]c(=S)[nH]c2c1C(c1ccc(Cl)c(Cl)c1)OC(CCc1ccccc1)C2 (stereo unspecified),19,.,3,-2,.,-24
